From ChEMBL document CHEMBL4330096, “Discovery of potent and selective 5-azaindazole inhibitors of leucine-rich repeat kinase 2 (LRRK2) - Part 1” (Bioorg Med Chem Lett, 2019)

Key:
[1] = molecular target: T1, Eukaryotic elongation factor 2 kinase (Homo sapiens) (UniProt O00418); test: Inhibition of EF2K (unknown origin) at 10 uM relative to control
T1 sequence (whole entry): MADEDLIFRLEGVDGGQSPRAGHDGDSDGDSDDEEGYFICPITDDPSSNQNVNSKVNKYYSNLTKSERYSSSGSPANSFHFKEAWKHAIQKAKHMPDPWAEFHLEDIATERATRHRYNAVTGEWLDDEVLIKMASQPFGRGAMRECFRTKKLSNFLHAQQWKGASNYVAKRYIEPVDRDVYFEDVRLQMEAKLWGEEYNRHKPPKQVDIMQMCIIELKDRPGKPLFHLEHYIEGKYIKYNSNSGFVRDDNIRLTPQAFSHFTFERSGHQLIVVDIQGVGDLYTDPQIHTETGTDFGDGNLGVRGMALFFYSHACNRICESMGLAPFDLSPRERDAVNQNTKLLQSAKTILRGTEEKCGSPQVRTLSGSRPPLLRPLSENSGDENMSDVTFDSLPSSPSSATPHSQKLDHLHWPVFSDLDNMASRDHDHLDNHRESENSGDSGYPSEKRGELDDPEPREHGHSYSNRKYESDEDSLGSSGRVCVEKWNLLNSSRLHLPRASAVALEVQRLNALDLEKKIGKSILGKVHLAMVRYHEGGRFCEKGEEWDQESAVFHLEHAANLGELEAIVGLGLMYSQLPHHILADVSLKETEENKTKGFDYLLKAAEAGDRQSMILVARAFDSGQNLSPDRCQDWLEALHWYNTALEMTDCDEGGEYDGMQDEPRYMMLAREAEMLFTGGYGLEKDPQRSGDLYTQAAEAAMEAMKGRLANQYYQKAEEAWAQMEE
How it was run: (§1)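 Single-point screen of each compound against a panel of 59 protein kinases, at 1 or 10 μM. The panel data are also summarised as a rescaled geometric mean selectivity score.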

[2] = molecular target: Insulin receptor-related protein (Homo sapiens) (UniProt P14616); test: Inhibition of IRR (unknown origin) at 10 uM relative to control; how it was run: as §1
Sequence of Insulin receptor-related protein (Homo sapiens) (P14616 27-742 limits assumed): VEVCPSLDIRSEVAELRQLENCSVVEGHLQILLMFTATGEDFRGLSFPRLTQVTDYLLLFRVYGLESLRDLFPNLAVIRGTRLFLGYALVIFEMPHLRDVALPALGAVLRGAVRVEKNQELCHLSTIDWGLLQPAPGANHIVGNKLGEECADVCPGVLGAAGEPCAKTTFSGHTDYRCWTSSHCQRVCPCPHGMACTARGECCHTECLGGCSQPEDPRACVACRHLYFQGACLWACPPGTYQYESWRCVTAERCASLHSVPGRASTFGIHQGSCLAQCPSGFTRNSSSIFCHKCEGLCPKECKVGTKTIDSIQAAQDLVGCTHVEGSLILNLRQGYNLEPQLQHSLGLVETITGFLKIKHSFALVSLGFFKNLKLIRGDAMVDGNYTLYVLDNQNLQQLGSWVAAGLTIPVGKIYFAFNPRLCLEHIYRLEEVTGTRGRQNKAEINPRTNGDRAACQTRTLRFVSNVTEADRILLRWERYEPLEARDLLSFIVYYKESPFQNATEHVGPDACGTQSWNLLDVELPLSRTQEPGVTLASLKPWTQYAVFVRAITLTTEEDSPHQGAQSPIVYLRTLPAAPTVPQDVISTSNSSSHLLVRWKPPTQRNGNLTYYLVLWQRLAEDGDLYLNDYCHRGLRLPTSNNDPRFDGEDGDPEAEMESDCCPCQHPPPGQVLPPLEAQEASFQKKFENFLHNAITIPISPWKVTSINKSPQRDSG
Sequence of Insulin receptor-related protein (Homo sapiens) (P14616 747-1297 limits assumed): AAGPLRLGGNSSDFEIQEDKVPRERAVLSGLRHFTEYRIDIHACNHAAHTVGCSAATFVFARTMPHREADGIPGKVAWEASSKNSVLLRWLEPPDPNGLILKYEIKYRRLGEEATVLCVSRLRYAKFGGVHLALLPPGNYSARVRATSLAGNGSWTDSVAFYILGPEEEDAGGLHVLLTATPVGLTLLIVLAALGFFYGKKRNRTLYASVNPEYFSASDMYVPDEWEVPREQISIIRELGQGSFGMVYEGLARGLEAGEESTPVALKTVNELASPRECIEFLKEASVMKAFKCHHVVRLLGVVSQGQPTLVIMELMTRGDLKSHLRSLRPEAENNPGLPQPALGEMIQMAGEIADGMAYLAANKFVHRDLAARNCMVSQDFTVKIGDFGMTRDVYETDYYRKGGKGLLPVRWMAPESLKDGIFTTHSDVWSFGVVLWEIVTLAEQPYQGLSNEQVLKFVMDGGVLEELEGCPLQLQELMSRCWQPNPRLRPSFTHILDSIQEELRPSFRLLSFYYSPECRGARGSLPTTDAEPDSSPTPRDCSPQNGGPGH

[3] = molecular target: T2, Serine/threonine-protein kinase 3 (Homo sapiens) (UniProt Q13188); test: Inhibition of MST2 (unknown origin) at 10 uM relative to control
T2 sequence (whole entry): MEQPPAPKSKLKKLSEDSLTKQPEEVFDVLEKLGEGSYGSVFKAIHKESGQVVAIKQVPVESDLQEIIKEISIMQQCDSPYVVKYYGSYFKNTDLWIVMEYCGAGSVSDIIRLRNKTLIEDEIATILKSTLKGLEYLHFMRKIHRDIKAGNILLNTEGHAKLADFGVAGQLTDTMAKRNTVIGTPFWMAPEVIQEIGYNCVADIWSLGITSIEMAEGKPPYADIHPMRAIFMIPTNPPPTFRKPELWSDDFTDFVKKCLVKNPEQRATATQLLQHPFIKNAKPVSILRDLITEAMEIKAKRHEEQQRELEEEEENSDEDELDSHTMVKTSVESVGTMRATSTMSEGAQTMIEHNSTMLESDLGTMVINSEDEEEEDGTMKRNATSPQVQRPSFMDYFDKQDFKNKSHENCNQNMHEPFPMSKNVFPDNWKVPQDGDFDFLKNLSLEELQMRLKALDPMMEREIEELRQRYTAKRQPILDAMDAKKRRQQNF
How it was run: (§2)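 Single-concentration screen of each compound against a 59-protein-kinase panel, run at 10 µM or 1 µM. Activity relative to control is shown as a heat map across the panel.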

[4] = molecular target: Serine/threonine-protein kinase N2 (Homo sapiens) (UniProt Q16513); test: Inhibition of PRK2 (unknown origin) at 10 uM relative to control; how it was run: as §2
Sequence of Serine/threonine-protein kinase N2 (Homo sapiens) (Q16513 whole entry, looked up): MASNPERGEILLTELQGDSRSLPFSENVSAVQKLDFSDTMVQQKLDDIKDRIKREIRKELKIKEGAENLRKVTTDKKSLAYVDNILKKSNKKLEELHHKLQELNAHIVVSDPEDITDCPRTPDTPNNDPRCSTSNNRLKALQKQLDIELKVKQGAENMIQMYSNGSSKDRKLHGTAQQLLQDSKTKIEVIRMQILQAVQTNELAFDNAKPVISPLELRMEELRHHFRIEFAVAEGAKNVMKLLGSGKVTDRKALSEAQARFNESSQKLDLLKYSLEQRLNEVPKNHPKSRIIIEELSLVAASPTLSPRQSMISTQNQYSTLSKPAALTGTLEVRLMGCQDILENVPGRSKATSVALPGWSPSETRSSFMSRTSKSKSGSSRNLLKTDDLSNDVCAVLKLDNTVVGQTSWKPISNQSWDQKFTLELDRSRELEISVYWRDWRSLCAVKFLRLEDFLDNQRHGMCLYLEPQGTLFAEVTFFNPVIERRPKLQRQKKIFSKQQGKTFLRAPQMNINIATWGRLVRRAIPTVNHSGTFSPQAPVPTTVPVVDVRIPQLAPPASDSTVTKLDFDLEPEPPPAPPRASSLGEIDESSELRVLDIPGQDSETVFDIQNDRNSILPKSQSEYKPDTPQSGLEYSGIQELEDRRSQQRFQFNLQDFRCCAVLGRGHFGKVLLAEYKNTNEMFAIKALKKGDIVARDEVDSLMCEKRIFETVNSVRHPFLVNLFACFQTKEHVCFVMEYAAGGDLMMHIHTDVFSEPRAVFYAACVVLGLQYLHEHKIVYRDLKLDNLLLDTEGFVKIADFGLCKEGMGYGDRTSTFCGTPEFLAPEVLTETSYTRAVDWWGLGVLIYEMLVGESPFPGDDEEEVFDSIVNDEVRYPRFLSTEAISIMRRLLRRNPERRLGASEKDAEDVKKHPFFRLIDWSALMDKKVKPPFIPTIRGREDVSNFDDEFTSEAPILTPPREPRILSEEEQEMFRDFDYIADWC

[5] = molecular target: Calcium/calmodulin-dependent protein kinase type 1 (Homo sapiens) (UniProt Q14012); test: Inhibition of CAMK1 (unknown origin) at 1 uM relative to control; how it was run: as §1
Sequence of Calcium/calmodulin-dependent protein kinase type 1 (Homo sapiens) (Q14012 whole entry, looked up): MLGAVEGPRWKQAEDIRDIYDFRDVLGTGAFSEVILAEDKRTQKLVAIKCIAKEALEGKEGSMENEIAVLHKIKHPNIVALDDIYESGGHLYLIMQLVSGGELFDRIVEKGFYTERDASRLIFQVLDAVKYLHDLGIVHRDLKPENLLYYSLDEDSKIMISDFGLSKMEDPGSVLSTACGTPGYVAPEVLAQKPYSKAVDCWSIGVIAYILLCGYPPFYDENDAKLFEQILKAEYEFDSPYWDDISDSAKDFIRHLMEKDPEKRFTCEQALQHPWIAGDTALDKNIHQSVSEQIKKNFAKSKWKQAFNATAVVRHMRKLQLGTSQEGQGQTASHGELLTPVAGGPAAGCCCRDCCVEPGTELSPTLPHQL

[6] = molecular target: Calcium/calmodulin-dependent protein kinase kinase 2 (Homo sapiens) (UniProt Q96RR4); test: Inhibition of CAMKKb (unknown origin) at 1 uM relative to control; how it was run: as §1
[7] = molecular target: Ribosomal protein S6 kinase alpha-5 (Homo sapiens) (UniProt O75582); test: Inhibition of MSK1 (unknown origin) at 1 uM relative to control; how it was run: as §2
[8] = molecular target: Serine/threonine-protein kinase Nek6 (Homo sapiens) (UniProt Q9HC98); test: Inhibition of NEK6 (unknown origin) at 1 uM relative to control; how it was run: as §2
Sequence of Serine/threonine-protein kinase Nek6 (Homo sapiens) (Q9HC98 whole entry): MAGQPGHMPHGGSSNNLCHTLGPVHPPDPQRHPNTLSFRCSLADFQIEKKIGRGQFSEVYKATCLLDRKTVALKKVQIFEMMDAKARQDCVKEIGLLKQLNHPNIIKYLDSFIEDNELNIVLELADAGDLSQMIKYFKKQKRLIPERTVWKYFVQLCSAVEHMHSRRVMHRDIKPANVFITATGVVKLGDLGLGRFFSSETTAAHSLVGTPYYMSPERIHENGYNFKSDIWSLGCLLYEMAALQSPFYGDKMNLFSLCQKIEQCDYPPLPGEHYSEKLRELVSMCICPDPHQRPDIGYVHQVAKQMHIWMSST

[9] = molecular target: T3, Serine/threonine-protein kinase D1 (Homo sapiens) (UniProt Q15139); test: Inhibition of PKD1 (unknown origin) at 1 uM relative to control; how it was run: as §2
T3 sequence (whole entry): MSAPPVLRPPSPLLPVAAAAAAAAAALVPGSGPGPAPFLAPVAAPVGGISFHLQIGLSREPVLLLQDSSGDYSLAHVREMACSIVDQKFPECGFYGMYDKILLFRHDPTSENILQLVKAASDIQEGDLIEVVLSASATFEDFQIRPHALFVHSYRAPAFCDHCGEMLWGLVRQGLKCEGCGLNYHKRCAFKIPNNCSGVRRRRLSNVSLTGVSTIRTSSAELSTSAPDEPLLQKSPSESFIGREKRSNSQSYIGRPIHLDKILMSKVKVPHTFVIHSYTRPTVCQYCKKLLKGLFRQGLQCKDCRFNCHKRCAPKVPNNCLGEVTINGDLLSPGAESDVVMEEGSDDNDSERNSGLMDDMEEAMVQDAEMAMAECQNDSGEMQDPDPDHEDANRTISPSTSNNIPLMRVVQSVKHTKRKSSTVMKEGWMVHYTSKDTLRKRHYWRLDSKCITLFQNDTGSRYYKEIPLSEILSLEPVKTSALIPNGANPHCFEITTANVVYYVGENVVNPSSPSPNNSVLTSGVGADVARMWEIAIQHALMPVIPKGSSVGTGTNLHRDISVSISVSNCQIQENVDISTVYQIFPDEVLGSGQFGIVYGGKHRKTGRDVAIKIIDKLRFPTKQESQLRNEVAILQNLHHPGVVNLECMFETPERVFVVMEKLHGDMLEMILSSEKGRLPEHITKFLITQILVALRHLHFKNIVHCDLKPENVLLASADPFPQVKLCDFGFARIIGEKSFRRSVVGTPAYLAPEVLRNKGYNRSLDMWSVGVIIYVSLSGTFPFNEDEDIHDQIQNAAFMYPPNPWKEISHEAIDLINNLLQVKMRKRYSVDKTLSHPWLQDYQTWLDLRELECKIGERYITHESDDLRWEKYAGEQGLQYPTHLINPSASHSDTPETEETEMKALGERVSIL

[10] = molecular target: Serine/threonine-protein kinase PLK1 (Homo sapiens) (UniProt P53350); test: Inhibition of PLK1 (unknown origin) at 1 uM relative to control; how it was run: as §2
Sequence of Serine/threonine-protein kinase PLK1 (Homo sapiens) (P53350 whole entry): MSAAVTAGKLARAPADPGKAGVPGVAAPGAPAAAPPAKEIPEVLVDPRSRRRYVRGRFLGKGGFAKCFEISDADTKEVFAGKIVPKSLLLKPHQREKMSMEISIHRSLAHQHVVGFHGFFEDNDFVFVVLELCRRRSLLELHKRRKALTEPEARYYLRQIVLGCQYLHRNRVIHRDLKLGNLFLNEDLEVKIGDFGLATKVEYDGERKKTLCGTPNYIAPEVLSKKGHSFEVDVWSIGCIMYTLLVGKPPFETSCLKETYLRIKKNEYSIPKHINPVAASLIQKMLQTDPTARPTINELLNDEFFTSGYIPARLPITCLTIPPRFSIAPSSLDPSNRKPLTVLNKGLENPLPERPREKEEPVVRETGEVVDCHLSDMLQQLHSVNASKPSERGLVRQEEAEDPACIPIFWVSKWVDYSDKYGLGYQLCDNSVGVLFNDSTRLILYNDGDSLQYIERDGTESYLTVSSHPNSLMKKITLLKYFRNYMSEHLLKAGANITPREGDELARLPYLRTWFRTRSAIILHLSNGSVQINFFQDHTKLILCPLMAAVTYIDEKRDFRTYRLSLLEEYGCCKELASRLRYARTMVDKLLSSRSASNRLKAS

[11] = molecular target: Ribosomal protein S6 kinase alpha-3 (Homo sapiens) (UniProt P51812); test: Inhibition of RSK2 (unknown origin) at 1 uM relative to control
Sequence of Ribosomal protein S6 kinase alpha-3 (Homo sapiens) (P51812 whole entry): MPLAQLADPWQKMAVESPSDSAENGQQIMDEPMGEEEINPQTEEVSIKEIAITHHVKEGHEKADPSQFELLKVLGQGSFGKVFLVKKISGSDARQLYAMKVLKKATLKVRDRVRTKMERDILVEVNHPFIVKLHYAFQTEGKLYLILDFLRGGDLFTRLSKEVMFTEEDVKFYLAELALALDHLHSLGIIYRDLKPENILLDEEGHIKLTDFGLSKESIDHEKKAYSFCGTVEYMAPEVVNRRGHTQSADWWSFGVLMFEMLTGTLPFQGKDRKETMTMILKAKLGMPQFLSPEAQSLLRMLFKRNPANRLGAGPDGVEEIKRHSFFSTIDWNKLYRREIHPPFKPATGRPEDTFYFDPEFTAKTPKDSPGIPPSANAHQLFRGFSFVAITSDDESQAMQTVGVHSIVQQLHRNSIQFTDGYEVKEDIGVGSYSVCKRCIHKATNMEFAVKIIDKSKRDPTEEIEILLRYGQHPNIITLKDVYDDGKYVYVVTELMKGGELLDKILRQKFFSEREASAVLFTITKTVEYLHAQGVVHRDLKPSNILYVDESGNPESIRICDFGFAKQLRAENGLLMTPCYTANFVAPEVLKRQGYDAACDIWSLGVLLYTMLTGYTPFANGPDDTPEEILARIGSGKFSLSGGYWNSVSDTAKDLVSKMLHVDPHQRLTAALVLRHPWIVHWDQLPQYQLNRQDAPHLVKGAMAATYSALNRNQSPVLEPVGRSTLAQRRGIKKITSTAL
How it was run: (§3)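 Single-concentration screen across a panel of 59 protein kinases, with each compound tested at one fixed concentration. The read-out is residual kinase activity relative to control. Panel results are also condensed into a rescaled geometric mean (RGM) selectivity score.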

[12] = molecular target: Tyrosine-protein kinase Yes (Homo sapiens) (UniProt P07947); test: Inhibition of YES1 (unknown origin) at 1 uM relative to control; how it was run: as §3
Sequence of Tyrosine-protein kinase Yes (Homo sapiens) (P07947 2-543 limits assumed): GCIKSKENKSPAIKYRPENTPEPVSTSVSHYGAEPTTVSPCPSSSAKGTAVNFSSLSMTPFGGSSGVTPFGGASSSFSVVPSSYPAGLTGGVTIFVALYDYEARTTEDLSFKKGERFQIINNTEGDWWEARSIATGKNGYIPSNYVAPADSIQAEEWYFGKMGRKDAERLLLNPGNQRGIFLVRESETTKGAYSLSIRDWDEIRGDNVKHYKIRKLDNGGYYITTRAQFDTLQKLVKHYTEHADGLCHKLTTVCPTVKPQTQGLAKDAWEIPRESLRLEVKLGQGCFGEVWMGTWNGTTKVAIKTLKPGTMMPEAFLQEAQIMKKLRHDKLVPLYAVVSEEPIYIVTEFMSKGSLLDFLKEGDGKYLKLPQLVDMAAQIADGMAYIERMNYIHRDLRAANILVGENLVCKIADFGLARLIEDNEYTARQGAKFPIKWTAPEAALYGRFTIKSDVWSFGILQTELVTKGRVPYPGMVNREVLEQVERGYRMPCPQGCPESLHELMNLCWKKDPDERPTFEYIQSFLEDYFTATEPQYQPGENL

Row | SMILES | inhibition [1] | inhibition [2] | inhibition [3] | inhibition [4] | inhibition [5] | inhibition [6] | inhibition [7] | inhibition [8] | inhibition [9] | inhibition [10] | inhibition [11] | inhibition [12]
1 | Cc1n[nH]c2ccnc(Nc3ccccc3F)c12 | 0% | 77% | 66% | 50% |  |  |  |  |  |  |  | 
2 | CC(C)n1cc(-c2n[nH]c3ccnc(OC4CCOCC4)c23)cn1 |  |  |  |  | 36% | 1% | 18% | 0% | 41% | 0% | 58% | 0%
3 | c1cc(-c2n[nH]c3ccnc(OC4CCOCC4)c23)cc(N2CCOCC2)n1 |  |  |  |  | 7% | 0% | 0% | 0% | 7% | 0% | 0% | 9%
4 | Cc1n[nH]c2ccnc(NC3CCCCC3)c12 | 0% | 70% | 80% | 63% |  |  |  |  |  |  |  | 
5 | Cc1n[nH]c2ccnc(Nc3ccc4ncsc4c3)c12 |  |  | 72% |  |  |  |  |  |  |  |  | 
6 | Cc1n[nH]c2ccnc(OC3CCCCC3)c12 | 0% | 66% | 79% | 92% |  |  |  |  |  |  |  | 
